ChEMBL document CHEMBL1157835, “Synthesis and evaluation of verticipyrone analogues as mitochondrial complex I inhibitors” (Bioorg Med Chem, 2010)

What was measured:
A549 = assay: Cytotoxicity against human A549 cells by MTT assay; format: functional, cell-based
Method in brief: (§1)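 MTT growth assay. MCF-7, A-549 and 3LL cells grown in RPMI-1640; CRL-2365 and CRL-2366 grown in DMEM. All media had 10% FBS, penicillin G (100 U/mL) and streptomycin (100 μg/mL).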

[1] = Cytotoxicity against mouse 3LL cells by MTT assay; format: functional, cell-based; method in brief: as §1
[2] = Inhibition of NADH oxidase from beef heart submitochondrial particles by spectrophotometry; set-up: species or system Bos taurus
Method in brief: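 Bovine heart inverted SMP, stored in 0.25 M sucrose/10 mM Tris-HCl pH 7.4 at −80 °C, diluted to 0.5 mg/mL and activated with 300 NADH. Assayed at 30 °C in 50 mM Hepes pH 7.5, 5 mM MgCl2, 30 μg protein. SMP pre-equilibrated with inhibitor 5 min, then 50 μM NADH added. Rates from the linear part of the trace at 340 nm. Ethanol ≤2%.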

MCF7 = assay: Cytotoxicity against human MCF7 cells by MTT assay; format: functional, cell-based; method in brief: as §1
[3] = Cytotoxicity against human CRL2366 cells by MTT assay; format: functional, cell-based; method in brief: as §1
[4] = Inhibition of NADH-ubiquinone oxidoreductase from beef heart submitochondrial particles by spectrophotometry; set-up: species or system Bos taurus
Method in brief: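 Bovine heart inverted SMP, activated with 300 NADH, 30 μg protein, 30 °C. 5 min inhibitor pre-equilibration, then 50 μM NADH added. Read at 340 nm. […] IC50 is the final concentration giving 50% inhibition; mean ± SD of three independent experiments.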

[5] = Inhibition of mitochondrial complex 1 in human MCF7 cells assessed as concentration required to obtain half maximal lactate production after 3 hrs by spectrophotometry; format: cell-based; conditions: MCF7, 3 h
Method in brief: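 MCF-7 cells seeded at 2 × 10^5 per well and grown 24 h to about 50% confluence, then rinsed. Compounds given in Krebs-Ringer buffer for 3 h, with buffer controls. Supernatant lactate measured by ΔOD at 363 nm (ε 9.1 mM−1 cm−1). IC50 is the dose giving 50% of maximal lactate production. Points are the mean ± SD of triplicates; experiments repeated at least three times.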

[6] = Cytotoxicity against human CRL2365 cells by MTT assay; format: functional, cell-based; method in brief: as §1
MCF-10A = assay: Cytotoxicity against human MCF10A cells by MTT assay; format: functional, cell-based
Method in brief: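 MTT growth assay on MCF-10A cells grown in Mammary Epithelial Growth Medium following the supplier protocol.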

Row | Compound | IC50 [2] | IC50 [4] | IC50 (A549) | IC50 [1] | IC50 (MCF7) | IC50 [3] | IC50 [5] | IC50 [6] | IC50 (MCF-10A)
1 | CCCCCCCC[C@](C)(O)CCc1oc(=O)c(C)c(O)c1C | 10.7 µM | 13.3 µM | > 31 µM | > 31 µM | > 31 µM | > 31 µM | 16.6 µM | > 31 µM | > 31 µM
2 | CCCCC(O)Cc1oc(OC)c(C)c(=O)c1C (stereo not given) | > 20 µM | > 25 µM | – | – | – | – | > 20 µM | – | –
3 | COc1oc(CC(O)CCCCCCc2ccccc2)c(C)c(=O)c1C (stereo not given) | 0.0725 µM | 0.257 µM | > 27 µM | 17.3 µM | > 27 µM | > 27 µM | 0.88 µM | > 27 µM | 15.1 µM
4 | CCCCCCCC[C@@](C)(O)CCc1oc(OC)c(C)c(=O)c1C | 0.0459 µM | 0.133 µM | 5.3 µM | 0.39 µM | 3.3 µM | 2.7 µM | 0.3 µM | 3.3 µM | 5.3 µM
5 | CCCCCCCC[C@](C)(O)CCc1oc(OC)c(C)c(=O)c1C | 0.0432 µM | 0.126 µM | 4.1 µM | 0.34 µM | – | 3.3 µM | 0.18 µM | 2.4 µM | 5.6 µM
6 | CCCCCCCCCC(O)Cc1oc(OC)c(C)c(=O)c1C (stereo not given) | 0.0649 µM | 0.231 µM | 20.7 µM | 22.2 µM | 23.2 µM | > 31 µM | 0.9 µM | 29.9 µM | 9.9 µM
7 | CCCCCCCCC(C)(O)CCc1[nH]c(=O)c(C)c(O)c1C (racemic) | 4.29 µM | 1.25 µM | – | – | – | – | – | – | –
8 | CCCCCCCCC(C)(O)CCc1oc(C)c(C)c(=O)c1C (racemic) | 0.055 µM | 0.18 µM | > 31 µM | > 31 µM | > 31 µM | > 31 µM | 0.94 µM | > 31 µM | > 31 µM
9 | CCCCCCCCC(C)(O)CCc1oc(=O)c(C)c(O)c1C (racemic) | 13.6 µM | 16.4 µM | > 31 µM | > 31 µM | > 31 µM | > 31 µM | 4.9 µM | > 31 µM | > 31 µM
10 | CCCCCC[C@H]1C(=O)O[C@H](C)[C@H](NC(=O)c2cccc(NC=O)c2O)C(=O)O[C@@H](C)[C@@H]1OC(=O)CC(C)C [ANTIMYCIN A] | – | – | – | – | – | – | < 0.15 µM | – | –

More lines, in order of falling IC50 [2], values ahead:

Row | IC50 [2] | IC50 [4] | Compound | IC50 (A549) | IC50 [1] | IC50 (MCF7) | IC50 [3] | IC50 [5] | IC50 [6] | IC50 (MCF-10A)
11 | 14.7 µM | 19 µM | CCCCCCCC[C@@](C)(O)CCc1oc(=O)c(C)c(O)c1C | > 31 µM | > 31 µM | > 31 µM | > 31 µM | 8.6 µM | > 31 µM | > 31 µM
12 | 0.219 µM | 0.595 µM | COc1oc(CC(O)CCCCCOc2ccccc2)c(C)c(=O)c1C (stereo not given) | – | – | – | – | – | – | –
13 | 0.0526 µM | 0.151 µM | CCCCCCCCC(C)(O)CCc1oc(OC)c(C)c(=O)c1C (racemic) | – | – | – | – | 0.38 µM | – | –
14 | 0.0508 µM | 0.145 µM | CCCCCCCC[C@@](C)(O)CCc1oc(C)c(C)c(=O)c1C | – | – | – | – | – | – | –
15 | 0.0475 µM | 0.135 µM | CCCCCCCC[C@](C)(O)CCc1oc(C)c(C)c(=O)c1C | – | – | – | – | – | – | –
16 | 0.0359 µM | 0.102 µM | COc1oc(CC(O)CCCCCOc2ccc(-c3ccccc3)cc2)c(C)c(=O)c1C (stereo not given) | 17 µM | 13.5 µM | 17.4 µM | 19.5 µM | 0.34 µM | 12.4 µM | 9.2 µM
